Here are results for one compound from ChEMBL document CHEMBL5712887, “Disruption of BRD4 at H3K27Ac-enriched enhancer region correlates with decreased c-Myc expression in Merkel cell carcinoma” (Epigenetics, 2015).

One series has as its system Mus musculus. In words: In vivo disruption of BRD4 occupancy at the putative c-Myc super-enhancer region in human MCC-3 cells xenografted NSG mouse at 50 mg/kg, ip administered daily for 3 weeks and measured post-last dose by ChIP-qPCR analysis. The format is functional, organism-based. In outline:
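Frozen xenograft tumours crosslinked with 1% formaldehyde for 10 min, quenched with 0.125 M glycine, lysed and sonicated. Anti-BRD4 IP on anti-rabbit IgG beads. SYBR qPCR with primers at the putative c-Myc super-enhancer, plus control regions 5000 bp up- and downstream. 3 biological replicates, vehicle versus treated.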
(In general: In xenograft studies the graft and the host belong to different species.)

Series [1] can be described thus: Toxicity in human MKL-1 cells xenografted NSG mouse assessed as effect on activity at 50 mg/kg, ip administered daily for 3 weeks. The format is organism-based. The following applies: in vivo, 504 h. In outline: (§1)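 Mice with subcutaneous xenografts dosed i.p. daily for 3 weeks (vehicle 10% 2-hydroxypropyl-β-cyclodextrin in water) and monitored daily. Toxicity judged from body weight, food and water intake, activity and general examination.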

The nature of series [2]: Toxicity in human MCC-3 cells xenografted NSG mouse assessed as effect on general examination at 50 mg/kg, ip administered daily for 3 weeks. The format is organism-based. As to conditions: in vivo, 504 h. Summed up: as §1
Series [3] relates to MCC-3. In words: Antitumor activity against human MCC-3 cells xenografted in NSG mouse assessed as effect on H3K27Ac expression at 50 mg/kg, ip administered daily for 3 weeks and measured post-last dose by immunoblotting method. The series is classed as functional, organism-based. In outline: (§2)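 Tumours excised at endpoint from NSG mice bearing subcutaneous flank xenografts (~100 mm3 at randomisation), dosed i.p. daily for 3 weeks, vehicle 10% 2-hydroxypropyl-β-cyclodextrin in water. Lysates resolved by SDS-PAGE, electroblotted to PVDF (200V, 2 h). Membranes blocked in 5% milk, primary antibody overnight at 4°C, then secondary 1 h, and detected by ECL.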

Series [4] in a line: Antitumor activity against human MCC-3 cells xenografted in NSG mouse assessed as reduction in tumor volume at 50 mg/kg, ip administered daily for 3 weeks and measured post-last dose by caliper method relative to control. Also on record: scale not given: the % may be the effect or the level left. The series is classed as functional.
Series [5] can be described thus: Toxicity in human MCC-3 cells xenografted NSG mouse assessed as effect on body weight at 50 mg/kg, ip administered daily for 3 weeks. The format is organism-based. The following applies: in vivo, 504 h. Summed up:
as §1

Series [6] is described as follows: Toxicity in human MCC-3 cells xenografted NSG mouse assessed as effect on activity at 50 mg/kg, ip administered daily for 3 weeks. The format is organism-based. The following applies: in vivo, 504 h. In outline:
as §1

Series [7] is described as follows: Antitumor activity against human MKL-1 cells xenografted in NSG mouse assessed as reduction in tumor volume at 50 mg/kg, ip administered daily for 3 weeks and measured post-last dose by caliper method relative to control. The series is classed as functional. Also on record: scale not given: the % may be the effect or the level left. Summed up:
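NSG mice with subcutaneous flank xenografts (MKL-1: 2 × 10^7 cells in matrigel), randomised at ~100 mm3 (n ≥ 7 per group). Dosed i.p. daily for 3 weeks; vehicle 10% 2-hydroxypropyl-β-cyclodextrin in water. Calipers, volume = L2 × W/2; final tumour volume, mean ± SEM, Mann-Whitney test.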

The nature of series [8]: Toxicity in human MKL-1 cells xenografted NSG mouse assessed as effect on body weight at 50 mg/kg, ip administered daily for 3 weeks. The following applies: in vivo, 504 h. The series is classed as organism-based. Summed up: as §1
Series [9] concerns MCC-3. In words: Antitumor activity against human MCC-3 cells xenografted in NSG mouse assessed as reduction in c-Myc mRNA expression at 50 mg/kg, ip administered daily for 3 weeks and measured post-last dose by qRT-PCR analysis. The series is classed as functional, organism-based. Summed up:
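Excised xenograft tumours from NSG mice dosed i.p. daily for 3 weeks (vehicle 10% 2-hydroxypropyl-β-cyclodextrin in water) versus vehicle group. c-Myc mRNA measured by qRT-PCR on 3 biological replicates.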

The nature of series [10]: Toxicity in human MKL-1 cells xenografted NSG mouse assessed as effect on food intake at 50 mg/kg, ip administered daily for 3 weeks. The series is classed as organism-based. The following applies: in vivo, 504 h. In outline:
as §1

Series [11] can be described thus: Toxicity in human MKL-1 cells xenografted NSG mouse assessed as effect on general examination at 50 mg/kg, ip administered daily for 3 weeks. The format is organism-based. As to conditions: in vivo, 504 h. In outline:
as §1

Series [12] is described as follows: Toxicity in human MCC-3 cells xenografted NSG mouse assessed as effect on water intake at 50 mg/kg, ip administered daily for 3 weeks. The series is classed as organism-based. As to conditions: in vivo, 504 h. In outline:
as §1

The test system of series [13] is MCC-3. In words: Antitumor activity against human MCC-3 cells xenografted in NSG mouse assessed as effect on BRD4 expression at 50 mg/kg, ip administered daily for 3 weeks and measured post-last dose by immunoblotting method. The format is functional, organism-based. In outline:
as §2

A short description of series [14]: Toxicity in human MCC-3 cells xenografted NSG mouse assessed as effect on food intake at 50 mg/kg, ip administered daily for 3 weeks. The format is organism-based. As to conditions: in vivo, 504 h. Summed up:
as §1

The nature of series [15]: Toxicity in human MKL-1 cells xenografted NSG mouse assessed as effect on water intake at 50 mg/kg, ip administered daily for 3 weeks. The series is classed as organism-based. As to conditions: in vivo, 504 h. In outline: as §1
Series [16] relates to MCC-3. Put plainly: Antitumor activity against human MCC-3 cells xenografted in NSG mouse assessed as reduction in c-Myc expression at 50 mg/kg, ip administered daily for 3 weeks and measured post-last dose by immunoblotting method. The series is classed as functional, organism-based. In outline: as §2

Each structure is given as a SMILES string. The source made the active and inactive calls. No cut-off for these calls is given here.

Consider `Cc1sc2c(c1C)C(c1ccc(Cl)cc1)=N[C@@H](CC(=O)OC(C)(C)C)c1nnc(C)n1-2`, for which the result with Mus musculus, with MCC-3 [9] and in the series with MCC-3 [16] was Active. Also, the Activity result in [1] was “Non-Toxic”; in series [2], “Non-Toxic”; in [4], 75.6%; in series [5], “Non-Toxic”; in series [6], “Non-Toxic”; in series [7], 48.9%. Further, the Activity entry in [8], in series [10], in series [11], in series [12], in series [14] and in series [15] was “Non-Toxic” in each case. The result in the series on MCC-3 [3] and in the series with MCC-3 [13] was inactive.
